In ChEMBL document CHEMBL4041471, “neo-Clerodane Diterpenoids and Other Constituents of Salvia filipes” (J Nat Prod, 2016):
Activity calls are given as the source filed them.

Experiments:
Format in all cases: functional, cell-based
MCF7 = test: Cytotoxicity against human MCF7 cells at 20 to 25 uM measured after 48 hrs by SRB assay
Procedure, shortened: (§1)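 SRB screen in human cancer lines (U-251 glioblastoma, PC-3 prostate, K562 leukemia, HCT-15 colorectal, MCF-7 breast, SKLU-1 lung). 5000−7500 cells per well were preincubated 24 h at 37 °C, 5% CO2, then exposed to compound (20.0 or 25.0 μM) for 48 h. Cells were fixed and stained with sulforhodamine B, and absorbance was read at 515 nm.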

PC-3 = test: Cytotoxicity against human PC3 cells at 20 to 25 uM measured after 48 hrs by SRB assay; procedure, shortened: as §1
HCT-15 = test: Cytotoxicity against human HCT15 cells at 20 to 25 uM measured after 48 hrs by SRB assay; procedure, shortened: as §1
K562 = test: Cytotoxicity against human K562 cells at 20 to 25 uM measured after 48 hrs by SRB assay; procedure, shortened: as §1
U-251 = test: Cytotoxicity against human U251 cells at 20 to 25 uM measured after 48 hrs by SRB assay; procedure, shortened: as §1
SK-LU-1 = test: Cytotoxicity against human SKLU1 cells at 20 to 25 uM measured after 48 hrs by SRB assay; procedure, shortened: as §1

Measured: Activity

C[C@@H]1[C@@H](C)O[C@@H]2O[C@@H](c3ccoc3)C[C@@]21c1cccc2c1COC2=O
inactive: MCF7 | PC-3 | HCT-15 | K562 | U-251 | SK-LU-1

COC1C=C([C@H]2C[C@]34[C@@H](O2)O[C@H](C[C@@]25COC(=O)[C@@H]2CC=C[C@H]53)[C@H]4C)C(=O)O1 (mixture of isomers)
inactive: MCF7 | PC-3 | HCT-15 | K562 | U-251 | SK-LU-1

C[C@@H]1[C@H]2C[C@@]34COC(=O)[C@@H]3CC=C[C@H]4[C@@]13C[C@H](C1=CC(=O)OC1O)O[C@H]3O2 (stereo not given in full)
inactive: MCF7 | PC-3 | HCT-15 | K562 | U-251 | SK-LU-1

C[C@@H]1[C@H]2C[C@@]34COC(=O)[C@@H]3CC=C[C@H]4[C@@]13C[C@H](c1ccoc1)O[C@H]3O2
inactive: MCF7 | PC-3 | HCT-15 | K562 | U-251 | SK-LU-1

C[C@@H]1[C@H]2C[C@@]34COC(=O)[C@H]3CC=C[C@H]4[C@@]13C[C@H](C1=CC(O)OC1=O)O[C@H]3O2 (stereo not given in full)
inactive: MCF7 | PC-3 | HCT-15 | K562 | U-251 | SK-LU-1

C[C@@]12C[C@@]3(c4ccoc4)O[C@@]14CCC=C1C(=O)OC[C@]14CC[C@]2(C)O3
inactive: MCF7 | PC-3 | HCT-15 | K562 | U-251 | SK-LU-1

COc1ccc(-c2cc(=O)c3c(O)c(OC)c(OC)cc3o2)cc1O
inactive: MCF7 | PC-3 | HCT-15 | K562 | U-251 | SK-LU-1

C[C@@H]1[C@H]2C[C@@]34COC(=O)[C@H]3CC=C[C@H]4[C@@]13C[C@H](c1ccoc1)O[C@H]3O2
inactive: MCF7 | PC-3 | HCT-15 | K562 | U-251 | SK-LU-1

C[C@@H]1[C@H]2C[C@@]34COC(=O)[C@@H]3CC=C[C@H]4[C@@]13C[C@H](C1=CC(O)OC1=O)O[C@H]3O2 (stereo not given in full)
inactive: MCF7 | PC-3 | HCT-15 | K562 | U-251 | SK-LU-1

C[C@@H]1[C@H]2C[C@@]34COC(=O)[C@H]3CC=C[C@H]4[C@@]13C[C@H](C1=CC(=O)OC1O)O[C@H]3O2 (stereo not given in full)
inactive: MCF7 | PC-3 | HCT-15 | K562 | U-251 | SK-LU-1
